A value given as a limit tells only on which side of the number the result lay.

Experiment [1] addresses Sodium-dependent dopamine transporter (Rattus norvegicus, UniProt P23977). In words: Inhibition of dopamine Transporter Affinity against rat whole brain using [3H]WIN-35428 as radioligand. Type of experiment: tissue-based.
For experiment [2], the target named is Norepinephrine transporter (Rattus norvegicus, UniProt Q9WTR4). In words: Inhibition of norepinephrine Transporter Affinity against rat whole brain using [3H]nisoxetine radioligand. In a few lines:
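Whole brain minus cerebellum membranes in 50 mM Tris-HCl pH 7.4 with 300 mM NaCl and 5 mM KCl. Displacement of 0.7 nM [3H]nisoxetine. Incubated 40 min at 25 °C, then filtered on BSA-soaked GF/B. 1 μM desipramine defined nonspecific binding.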

The target of experiment [3] is T1, Monoamine transporters; Norepininephrine & dopamine (Rattus norvegicus) (UniProt P23977+Q9WTR4). Put plainly: (§1) Selectivity for Norepinephrine and Dopamine Transporters was evaluated. Type of experiment: protein assay.
Target sequence in this assay (P23977 whole entry): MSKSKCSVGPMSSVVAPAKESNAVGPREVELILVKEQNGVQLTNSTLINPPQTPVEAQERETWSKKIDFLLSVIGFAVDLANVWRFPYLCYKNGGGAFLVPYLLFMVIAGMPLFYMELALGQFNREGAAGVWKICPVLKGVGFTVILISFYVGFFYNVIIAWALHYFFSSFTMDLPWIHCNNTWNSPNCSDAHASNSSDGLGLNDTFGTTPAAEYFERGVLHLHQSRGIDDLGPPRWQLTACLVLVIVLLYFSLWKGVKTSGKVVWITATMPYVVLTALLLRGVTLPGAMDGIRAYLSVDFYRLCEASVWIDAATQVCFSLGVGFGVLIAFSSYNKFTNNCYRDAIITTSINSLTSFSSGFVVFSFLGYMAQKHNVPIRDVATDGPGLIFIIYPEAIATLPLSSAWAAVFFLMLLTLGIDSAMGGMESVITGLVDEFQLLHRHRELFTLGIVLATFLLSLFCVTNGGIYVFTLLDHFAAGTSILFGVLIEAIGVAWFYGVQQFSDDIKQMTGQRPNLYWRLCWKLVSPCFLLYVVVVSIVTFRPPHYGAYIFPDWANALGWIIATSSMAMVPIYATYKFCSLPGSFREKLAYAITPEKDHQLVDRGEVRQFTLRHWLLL
Target sequence in this assay (Q9WTR4 1-597): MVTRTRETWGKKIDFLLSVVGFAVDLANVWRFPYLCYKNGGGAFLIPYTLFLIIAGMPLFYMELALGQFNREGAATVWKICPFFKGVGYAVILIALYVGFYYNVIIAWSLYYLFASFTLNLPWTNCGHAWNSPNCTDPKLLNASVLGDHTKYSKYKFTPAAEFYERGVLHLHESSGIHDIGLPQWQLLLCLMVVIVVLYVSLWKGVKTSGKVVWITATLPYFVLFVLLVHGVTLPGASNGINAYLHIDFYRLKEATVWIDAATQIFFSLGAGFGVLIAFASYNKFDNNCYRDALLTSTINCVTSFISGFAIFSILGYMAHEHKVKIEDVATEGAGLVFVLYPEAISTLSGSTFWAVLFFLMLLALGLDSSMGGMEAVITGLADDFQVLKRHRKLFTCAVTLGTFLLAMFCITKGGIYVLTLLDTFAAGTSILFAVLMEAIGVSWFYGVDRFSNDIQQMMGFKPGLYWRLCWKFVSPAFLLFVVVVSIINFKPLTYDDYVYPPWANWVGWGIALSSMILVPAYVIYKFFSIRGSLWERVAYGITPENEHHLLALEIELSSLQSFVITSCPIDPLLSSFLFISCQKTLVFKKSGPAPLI
Experiment [4] addresses T1, Monoamine transporters; Norepininephrine & dopamine (Rattus norvegicus). The experiment is described as §1. The format is protein assay. This is another data set of the same source.
The target of experiment [5] is Sodium-dependent serotonin transporter (Rattus norvegicus, UniProt P31652). Put plainly: Inhibition of serotonin Transporter Affinity against rat whole brain using [3H]paroxetine as radioligand.
Sodium-dependent serotonin transporter, sequence (P31652 whole entry): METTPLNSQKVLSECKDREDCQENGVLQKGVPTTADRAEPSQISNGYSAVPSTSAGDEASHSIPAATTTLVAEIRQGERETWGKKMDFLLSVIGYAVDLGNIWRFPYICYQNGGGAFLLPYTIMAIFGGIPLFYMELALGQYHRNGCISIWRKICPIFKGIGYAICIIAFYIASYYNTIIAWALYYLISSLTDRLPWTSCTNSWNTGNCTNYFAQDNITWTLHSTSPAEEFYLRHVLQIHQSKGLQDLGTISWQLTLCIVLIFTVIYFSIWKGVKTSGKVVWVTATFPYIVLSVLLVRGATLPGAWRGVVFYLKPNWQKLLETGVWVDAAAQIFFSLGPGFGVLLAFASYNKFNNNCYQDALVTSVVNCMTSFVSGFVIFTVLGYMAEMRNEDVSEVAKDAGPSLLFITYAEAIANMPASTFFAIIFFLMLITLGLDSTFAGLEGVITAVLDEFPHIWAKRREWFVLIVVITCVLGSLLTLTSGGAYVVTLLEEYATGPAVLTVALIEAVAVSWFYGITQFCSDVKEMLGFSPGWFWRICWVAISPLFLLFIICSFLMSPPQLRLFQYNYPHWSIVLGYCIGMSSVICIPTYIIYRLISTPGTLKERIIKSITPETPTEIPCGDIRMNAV

Sodium-dependent dopamine transporter, sequence (P23977 whole entry): as the sequence (P23977 whole entry) above
Norepinephrine transporter, sequence (Q9WTR4 whole entry): as the sequence (Q9WTR4 1-597) above

In general, IC50 refers to the concentration at which inhibition is half-maximal. Regarding `CC[C@@H]1C2CCC(C[C@@H]1OC(=O)c1ccc(I)cc1)N2C` (stereo not given in full), the half-maximal inhibitory concentration (IC50) in experiment [1] came out at 2690 nM.
Still for that read-out and setting: in the case of `CN1C2CCC1[C@@H](c1nc(-c3ccccc3)no1)[C@@H](OC(=O)c1ccc(I)cc1)C2` (stereo not given in full) it was 3460 nM; in that of `CNC(=O)[C@@H]1C2CCC(C[C@@H]1OC(=O)c1ccc(I)cc1)N2C` (stereo not given in full), over 100000 nM.
The molecule `COC(=O)[C@H]1[C@@H](c2ccc(F)cc2)C[C@H]2CC[C@H]1N2C` displayed an IC50 in experiment [2] of 258 nM.
For `CC(C)OC(=O)[C@@H]1C2CCC(C[C@@H]1OC(=O)c1ccc(I)cc1O)N2C` (stereo not given in full), the figures for the Selectivity in experiment [3] and in experiment [4] were 6.8 and 52.5, respectively. For the same molecule, the figures for the IC50 in experiment [1], in experiment [5] and in experiment [2] were 663 nM, 4510 nM and 34800 nM, respectively.
For `COC(=O)[C@@H]1C2CCC(C[C@@H]1OC(=O)c1ccc(I)cc1O)N2C` (stereo not given in full) the same measures were 0.9, 4.7, 215 nM, 195 nM and 1020 nM.
Consider `COC(=O)[C@@H]1C2CCC(C[C@@H]1OC(=O)c1ccc(I)cc1)N2C` (stereo not given in full), for which the Selectivity in experiment [3] came out at 0.4; in experiment [4], 7.3. In addition, the IC50 is 1050 nM in experiment [5] and 18500 nM in experiment [2].
Regarding `CC(=O)OC[C@@H]1C2CCC(C[C@@H]1OC(=O)c1ccc(I)cc1)N2C` (stereo not given in full), the IC50 in experiment [1] is 3000 nM.
In turn, `C=C[C@@H]1C2CCC(C[C@@H]1OC(=O)c1ccc(I)cc1)N2C` (stereo not given in full) gave an IC50 in experiment [1] of 2170 nM.
For the molecule `COC(=O)[C@@H]1C2CCC(C[C@@H]1OC(=O)c1ccccc1O)N2C` (stereo not given in full), the figures for the Selectivity in experiment [3] and in experiment [4] were 5.7 and 1.9, respectively. Besides, the results for the IC50 in experiment [1], in experiment [5] and in experiment [2] were 25 nM, 143 nM and 48 nM, respectively.
In turn, `CN1C2CCC1[C@@H](C(=O)Oc1ccccc1)[C@@H](OC(=O)c1ccc(I)cc1)C2` (stereo not given in full) had an IC50 in experiment [1] of 2020 nM.
On the same count and under the same terms, in the case of `CN1C2CCC1[C@@H](CO)[C@@H](OC(=O)c1ccc(I)cc1)C2` (stereo not given in full) it was 6210 nM; in that of `CC(C)OC(=O)[C@@H]1C2CCC(C[C@@H]1OC(=O)c1ccc(I)cc1)N2C` (stereo not given in full), 1380 nM; in that of `CCOC(=O)[C@@H]1C2CCC(C[C@@H]1OC(=O)c1ccc(I)cc1)N2C` (stereo not given in full), 2030 nM.
On the same count and under the same terms, in the case of `CN1C2CCC1[C@@H](C(=O)OCc1ccccc1)[C@@H](OC(=O)c1ccc(I)cc1)C2` (stereo not given in full) it was 4600 nM.

The values are drawn from ChEMBL document CHEMBL1131002, “2beta-Substituted analogues of 4'-iodococaine: synthesis and dopamine transporter binding potencies” (J Med Chem, 1998).
